Data on 167 variants can be found in the RNAGym collection of RNA variant scans (doi:10.1126/science.aae0568).

This sample holds only a part of the variants without activity.

First the molecules themselves.
B1: tRNA (parent)
chain: GUUCCGUUGGCGUAAUGGUAACGCGUCUCCCUCCUAAGGAGAAGACUGCGGGUUCGAGUCCCGUACGGAACG

Variants of B1 are the subject of this data set. In words: yeast fitness relative to wild type (ratio to wild type); higher = fitter; tRNA-Arg(CCU), competitive growth, 37 C, YPD. A digest of the protocol: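 Start and end populations of a pooled competition were compared by 100-nucleotide paired-end sequencing of gene amplicons. The Saccharomyces cerevisiae strains carried tRNA-Arg(CCU) gene variants at the native genomic locus, synthesised with a 3% per-site mutation rate at 69 sites, and competed in YPD at 37°C for 24 hours in six parallel replicates. Darwinian fitness relative to wild type was based on the change in genotype frequencies. Genotypes required ≥ 100 starting reads, and estimates < 0.5 were set to 0.5.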
Take C29A A40U U47A: the yeast fitness came out at 0.772. For U28G C49U A69U, the yeast fitness is 0.804. For the variant U28C A42C C60U, the yeast fitness is 0.589. Next, C30A A37C C60A: not above 0.5; U28G G44C G48C: 0.556; C29U C55G A65U: not above 0.5. In the case of U28G C29U G50C it was not above 0.5; in that of C29A G56C A57U, 0.583; in that of C30A C60U C66U, not above 0.5. On to U28G C60A, for which the yeast fitness was determined as 0.53. Consider C29A C31U A37U A65G, for which the yeast fitness was not above 0.5. Next, C29U C66G A70C: not above 0.5. Take C29A C31U C34A A36G G56C: the yeast fitness was not above 0.5. In the case of U28C A37C A40U, the yeast fitness came to 0.568. Next, C29U C61U A70G: 0.728. C29U G68C: the yeast fitness came out at 0.898. Consider C30G A69C A70G, for which the yeast fitness was not above 0.5. In the case of C30A G48C C61U it was 0.631; in that of C30A A42U, 0.753; in that of C30A A42C, 0.789.

In the case of C30A C31U U59C, the yeast fitness was 0.983. Take C30A C31A C49U C55G: the yeast fitness is 0.672. As for C30G A40C A42G, the yeast fitness is not above 0.5. Next, U28G A70U: 0.842; C30A C31A G38A C49U G52A: not above 0.5. In the case of C29U C33A A36C A42C A45G it was not above 0.5. In the case of C30G A40U C46U A69G it was not above 0.5.

With U28G C55A, the yeast fitness came out at 0.572.

Regarding U28C C31U G50C C55U C60G G63A C66U, the yeast fitness was not above 0.5. Regarding C29A C46A C49A, the yeast fitness is not above 0.5. In the case of C30A U35C U59C G63A it was 0.584; in that of U28C A69C, 0.94.

Turning to C29G C33U C66U, the yeast fitness is not above 0.5.

Consider C29U C30A U59G A69C, for which the yeast fitness was not above 0.5. U28A U64C: the yeast fitness was 0.834.

C30A G38C: the yeast fitness was 0.851. In the case of C29U U47G C49G A70G it was not above 0.5. For the variant C30A C55U G68A, the yeast fitness was not above 0.5. Next, C29A G44A C49A U59A: not above 0.5; U28C C30A G39A C66U: 0.594. In the case of C29G C30G C49U it was 0.66.

In the case of C29G C46A, the yeast fitness was determined as 0.661. Consider C30G C33G A42G C49U C61U, for which the yeast fitness came to 0.663.

Take U28C G41C C49A: the yeast fitness is not above 0.5. On to U28C G41C C49G, for which the yeast fitness is not above 0.5. U28C G52C A65C: the yeast fitness amounted to 0.596. With C29U G44C U54A, the yeast fitness stood at 0.55. For C30A C46A, the yeast fitness turned out to be 1. Next, C29A C33G C61U C66U: not above 0.5. Next, C29G C34A: 0.585. Next, C29G C34U: 0.561; C29A A37G C60A C66U: not above 0.5; C30G A42U: 0.666. Regarding C29G C30U A36C A40G, the yeast fitness was not above 0.5. In the case of C29A A57G, the yeast fitness was determined as 0.646.

Consider C29A A57U, for which the yeast fitness was not above 0.5. With C29G A43C C55G, the yeast fitness came out at 0.657. In the case of C30G C31A G63C it was 0.546; in that of U28C C34U, 0.71. Next, U28C U32C C46G: 0.722; C30A U64G: 0.793; U28A U32C G39C: 0.542. Take C29U C31A: the yeast fitness amounted to 0.609. Regarding U28A U32G C55G, the yeast fitness is 0.505. Next, C30A U54C G63A: 0.601. In the case of U28C A45U C55A C66A it was not above 0.5; in that of U28G C29U A45C, not above 0.5. As for C29A C31U, the yeast fitness turned out to be 0.713. In the case of C29A C31G it was 0.677; in that of C29A A57U C60G, not above 0.5. Turning to C29U A45C A57G A65U, the yeast fitness is not above 0.5.

Consider C29U C34U A57C U64C, for which the yeast fitness worked out at 0.549. Take U28C A40C G56C A65G: the yeast fitness was not above 0.5. In the case of C30G C33G A36C A37U A43U, the yeast fitness was not above 0.5.

On to C30A A42C A69G, for which the yeast fitness is not above 0.5. Turning to C30A C46A A57G C60A, the yeast fitness is not above 0.5.

Regarding C29G C30A, the yeast fitness came to 0.585. In the case of C29U A40C C49G G63A it was not above 0.5; in that of U28A C55G C62U, not above 0.5; in that of U28G C62G, 0.587. Next, C29G G38A: 0.614; C29G G38C G44A: 0.668. Next, C29G C33U A37G A40C: not above 0.5. Regarding C29A C34U G51A G52C U64C, the yeast fitness amounted to 0.663. For the variant C30G C34U A42U G68A, the yeast fitness was not above 0.5. In the case of C29U C31U U54G A65U A69U it was not above 0.5. In the case of U28C U35G A36C A65G C66A it was not above 0.5.

With U28C G50U A65C, the yeast fitness is not above 0.5.

In the case of C29U A43G C49A, the yeast fitness was found to be 0.615. In the case of C29A G38A U54C A69U it was not above 0.5; in that of U28G A40U, 0.843; in that of C29A G38A A69U, 0.583. In the case of C29G C30G A36G A65C it was 0.505; in that of C29A A37G U64A A70U, not above 0.5; in that of C29G C33G G41C G67C, not above 0.5.

On to C30G C33A A36U A65C, for which the yeast fitness is 0.535. In the case of C30A C46U C55U it was 0.573; in that of C29A C31U A43U, 0.506. In the case of C30G C34U A45C U53G C61G, the yeast fitness was not above 0.5.

For C30G A40U A70U, the yeast fitness turned out to be 0.526. Next, C29A C46U C55A: 0.572; U28G C46U C60A A65U A69U: not above 0.5; C29G A40U C66G: 0.551. Next, C29G G38A A43G G50A: not above 0.5. Turning to C30G A42C C55U, the yeast fitness is not above 0.5.

With U28C G38C, the yeast fitness amounted to 0.579. Next, C29U C33U C66U G67A: 0.598; C29A C49A: 0.506; C29U A43G: 0.883. Next, C29G U54G U59A: not above 0.5; C29U G38A G48C A57G: not above 0.5; C29U G44C C49U A57U A69U: not above 0.5. Next, U28C G58C: 0.912; C29G C33A C34G: not above 0.5; U28C A42U A69U: 0.74.

On to C29G U35G C60U, for which the yeast fitness was not above 0.5. On to U28G C31G G39A, for which the yeast fitness came to 0.578. In the case of C29U G41C C49A it was 0.62. Take U28G A43U: the yeast fitness stood at 0.948. With C29U C49U C55A, the yeast fitness is not above 0.5. C29A A37C: the yeast fitness was 0.597. Take U28G C29A C55A: the yeast fitness is not above 0.5. Next, U28G G38U: 0.711; U28C C29A A69U: 0.559. Next, C30A G50C: 0.594; C30A G50U: 0.816; C30A C49A: 0.699. In the case of C29U A69U it was 0.868; in that of C30A U35C, 0.93; in that of C30A A43U C61U, 0.602.

Regarding C29G A36C G41A G50A U53C, the yeast fitness is not above 0.5. For the variant C29G A40U G50C G67U A69G, the yeast fitness is not above 0.5.

U28C A36C U47A G58C G67U: the yeast fitness is not above 0.5. In the case of C30A A42C G58A, the yeast fitness is not above 0.5. In the case of C29U G39U C49G it was not above 0.5; in that of C30A G58C G68A, not above 0.5; in that of C29U G39U, 1.07. On to C29U G39C, for which the yeast fitness amounted to 0.65.

Turning to C29U A45C, the yeast fitness stood at 0.778. With C29U U59G, the yeast fitness amounted to 0.83. With C29A A37G C55A, the yeast fitness was not above 0.5.

On to C30A A37G C46U A57C, for which the yeast fitness is not above 0.5.

As for C30A A36U G39A A45G G63U, the yeast fitness is not above 0.5. In the case of C30A C31U A40U G56C A69C it was not above 0.5. Next, U28C C49G: 0.909; C29A G39A: 0.725. Next, U28C A70U: 0.87; U28G G58C: 0.771.

Consider C29U U32C C62U A70U, for which the yeast fitness was not above 0.5. For the variant C30A A42C C66A, the yeast fitness is 0.719. On to C30A G56A C66G, for which the yeast fitness is not above 0.5.

In the case of U28G C31U A40C A57G, the yeast fitness worked out at 0.837. Next, C30A C60A C62A: not above 0.5; U28A U32C A43C A57C: not above 0.5; C29U A37U C46U U59G: not above 0.5. Turning to C30A A57C C60G, the yeast fitness was not above 0.5. In the case of U28C U47A C49U G63C, the yeast fitness came to 0.683. Next, C29A C30U A42U: not above 0.5; C29G U35C C55G A57G: not above 0.5; C29A G41A A43C: 0.55.

For C29A C33G, the yeast fitness was 0.616. In the case of C29A C33U it was not above 0.5. Next, C29U A42U A43U U54C C55G: not above 0.5.

C29U G38C C49U G68A: the yeast fitness is not above 0.5. In the case of C29G U53C U54G it was 0.509; in that of C29A G50C, 0.553; in that of C30G C34G U35A G68A, not above 0.5.
